In PMC7240828 (ACS Omega, 2020):
Entries after “also recorded” stand apart in the source; their conditions may differ.

Key:
SGLT1 = biological target: T1, SGLT1 (Homo sapiens, UniProt P13866); test: Flavonoid uptake/transport in Caco-2 BBe1 cells with phloridzin; assay type: in vitro ADME; settings: 50 μM flavonoid, 4 h; for fold change of glycoside transport by phloridzin-mediated inhibition: 1 μM phloridzin 30 min pretreatment, basolateral transport; for effect of phloridzin on cellular uptake and transport of the flavonoid / effect of phloridzin on cellular uptake of the flavonoid: 1 μM phloridzin; for effect of phloridzin on cellular uptake of the flavonoid: cell lysate
T1 sequence (P13866 1-664): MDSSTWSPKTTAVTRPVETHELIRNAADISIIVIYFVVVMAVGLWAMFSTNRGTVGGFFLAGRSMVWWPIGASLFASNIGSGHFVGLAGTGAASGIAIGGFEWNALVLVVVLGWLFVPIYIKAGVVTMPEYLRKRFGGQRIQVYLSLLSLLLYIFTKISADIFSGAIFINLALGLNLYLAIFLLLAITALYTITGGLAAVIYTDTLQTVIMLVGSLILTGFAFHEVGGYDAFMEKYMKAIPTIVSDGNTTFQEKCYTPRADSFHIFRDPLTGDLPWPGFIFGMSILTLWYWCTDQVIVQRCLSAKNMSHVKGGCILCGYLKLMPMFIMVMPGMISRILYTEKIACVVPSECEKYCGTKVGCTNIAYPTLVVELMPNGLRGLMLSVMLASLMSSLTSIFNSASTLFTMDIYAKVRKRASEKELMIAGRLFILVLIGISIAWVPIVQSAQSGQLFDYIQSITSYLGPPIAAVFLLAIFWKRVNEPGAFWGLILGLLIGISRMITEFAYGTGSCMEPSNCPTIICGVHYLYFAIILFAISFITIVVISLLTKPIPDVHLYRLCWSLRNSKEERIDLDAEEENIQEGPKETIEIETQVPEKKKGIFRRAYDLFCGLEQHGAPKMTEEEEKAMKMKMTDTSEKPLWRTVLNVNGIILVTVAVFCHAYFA
In short: (§1)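 Quantitation was by HPLC on a phenyl-hexyl column (DAD, 360 and 520 nm), using external standard curves from 0–50 μM. Values are expressed as percent of the amount added apically. Data are mean ± SEM of at least three independent experiments.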

Caco-2 BBe1 monolayers = assay type: in vitro ADME, human; settings: 50 μM apical, 0.5, 2 and 4 h, cell lysate and basolateral compartment
In short: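 Cells at passage 50–60 were grown on PET inserts (3 × 10^4 cells/well) in supplemented high-glucose DMEM at 37 °C, 5% CO2. Monolayers with TEER >400 Ω cm2 on day 9 were used. 50 μM test compound in HBSS pH 6.4 was applied apically, with HBSS/10 mM HEPES pH 7.4 basolaterally. Basolateral medium and sonicated, methanol/2% FA-extracted lysates were sampled at 0.5, 2 and 4 h.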

Caco-2 BBe1 cells = test: Cellular glucose; assay type: cell-based, human; settings: 50 μM, 2 h pretreatment, 2-NBDG fluorescence, vs positive control
In short: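 Cells seeded at 1 × 10^5 per well and grown overnight, then PBS-washed. Pretreated with 50 μM test compound in glucose-free DMEM for 2 h. Glucose-free DMEM containing 300 μg/mL 2-NBDG was then added for another 2 h. After a PBS wash, fluorescence was read at ex 485/em 535 nm and compared with the positive control group.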

GLUT2 = biological target: T2, GLUT2 (Homo sapiens, UniProt P11168); test: Flavonoid uptake/transport in Caco-2 BBe1 cells with phloretin; assay type: in vitro ADME; settings: 1 μM phloretin, 50 μM flavonoid, 4 h, cell lysate
T2 sequence (P11168 1-524): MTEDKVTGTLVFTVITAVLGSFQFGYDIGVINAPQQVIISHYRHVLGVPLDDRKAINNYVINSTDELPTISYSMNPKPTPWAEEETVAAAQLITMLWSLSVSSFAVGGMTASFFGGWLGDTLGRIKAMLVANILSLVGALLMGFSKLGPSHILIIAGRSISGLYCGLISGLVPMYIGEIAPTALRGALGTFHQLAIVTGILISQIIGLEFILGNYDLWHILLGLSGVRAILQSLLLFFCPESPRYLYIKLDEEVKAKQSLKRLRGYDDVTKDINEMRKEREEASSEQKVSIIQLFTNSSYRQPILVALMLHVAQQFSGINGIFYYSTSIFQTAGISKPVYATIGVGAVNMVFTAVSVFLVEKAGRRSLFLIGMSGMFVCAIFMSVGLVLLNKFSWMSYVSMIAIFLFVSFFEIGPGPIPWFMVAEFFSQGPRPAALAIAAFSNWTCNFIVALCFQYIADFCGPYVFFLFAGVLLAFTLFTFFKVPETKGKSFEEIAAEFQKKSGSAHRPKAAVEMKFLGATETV
In short: as §1

Caco-2 cells = settings: SGLT1-depended manner; cited from earlier work

| Structure (SMILES) | fold change of glycoside transport by phloridzin-mediated inhibition (SGLT1) | effect of phloridzin on cellular uptake and transport of the flavonoid (SGLT1) | effect of phloridzin on cellular uptake of the flavonoid (SGLT1) | cellular uptake and transport kinetics (Caco-2 BBe1 monolayers) | inhibition of glucose uptake (Caco-2 BBe1 cells) | effect of phloretin on cellular uptake of the flavonoid (GLUT2) | inhibition of glucose uptake (Caco-2 cells) |
| --- | --- | --- | --- | --- | --- | --- | --- |
| OC[C@H]1O[C@@H](Oc2cc3c(O)cc(O)cc3[o+]c2-c2ccc(O)c(O)c2)[C@H](O)[C@@H](O)[C@@H]1O [C-3-G, cyanidin 3-O-glucoside] | 3.29 fold | significantly reduced the amount of cellular and transported | less significant | continued to increase as the incubation period extends from 30 min to 4 h |  |  |  |
| O=c1c(O[C@@H]2O[C@H](CO)[C@@H](O)[C@H](O)[C@H]2O)c(-c2ccc(O)c(O)c2)oc2cc(O)cc(O)c12 [Q-3-G, quercetin 3-β-D-glucoside] | 2.31 fold | significantly reduced the amount of cellular and transported |  |  |  |  |  |
| Oc1cc(O)c2cc(O)c(-c3ccc(O)c(O)c3)[o+]c2c1 [cyanidin] |  | no effect on the uptake and transport |  | noticeable decrease; also recorded: readily permeated into the intestinal mucosa within 2 h | significantly blocked the glucose uptake |  |  |
| OC[C@H]1O[C@@H](Oc2cc3c(O[C@@H]4O[C@H](CO)[C@@H](O)[C@H](O)[C@H]4O)cc(O)cc3[o+]c2-c2ccc(O)c(O)c2)[C@H](O)[C@@H](O)[C@@H]1O [cyanin, cyanidin 3,5-diglucoside] | 6.45 fold | significantly reduced the amount of cellular and transported | significantly inhibited by phloridzin | continued to increase as the incubation period extends from 30 min to 4 h |  | significantly inhibited cellular uptake |  |
| O=c1c(O)c(-c2ccc(O)c(O)c2)oc2cc(O)cc(O)c12 [quercetin] |  | no effect on the uptake and transport |  | both concentrations continued to increase; also recorded: readily permeated into the intestinal mucosa within 2 h | significantly blocked the glucose uptake |  |  |
| C[C@@H]1O[C@@H](OC[C@H]2O[C@@H](Oc3c(-c4ccc(O)c(O)c4)oc4cc(O)cc(O)c4c3=O)[C@H](O)[C@@H](O)[C@@H]2O)[C@H](O)[C@H](O)[C@H]1O [rutin, quercetin 3-rutinoside] | 5.77 fold | significantly reduced the amount of cellular and transported |  |  |  |  | inhibited glucose uptake |
